This is an account of results in ChEMBL document CHEMBL1128642, “Discovery of an orally bioavailable NK1 receptor antagonist, (2S,3S)-(2-methoxy-5-tetrazol-1-ylbenzyl)(2-phenylpiperidin-3-yl)amine (GR203040), with potent antiemetic activity” (J Med Chem, 1995).

Where only a bound is given, the exact number is not on record here.

A short description of data set [1]: Lipophilicity. It is filed as physicochemical. The conditions noted are these: octanol/water.
For data set [2], the system named is Mustela putorius furo. Kind of data set: Compound was evaluated in vivo for its antiemetic activity in ferret, which was administered subcutaneously immediately after (0 ptt) induction of emesis. It is filed as functional. In a few lines:
(§1)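 Adult male ferrets (1.0–1.7 kg), whole-body X-irradiation at 2 Gy over about 5 min. Antagonist given sc 90 min before irradiation or immediately after it. Retches and vomits counted. ID90 is the lowest dose giving ≥90% inhibition of emesis versus untreated irradiated controls; n per group reported.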

The test system of data set [3] is Mustela putorius furo. Briefly: Compound was evaluated in vivo for its antiemetic activity in ferret, which was administered subcutaneously 90 minutes before (90 ptt) induction of emesis;>80% inhibition observed. It is filed as functional.
Data set [4] in a line: Oral bioavailability in dog. It counts as ADME, organism-based, Canis lupus familiaris. The note with it: in vivo. The method in brief:
(§2)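 Beagle dogs, iv then oral crossover at 2 mg/kg with wash-out between doses. Blood drawn predose and at 0.08–8 h; plasma prepared at about 5 °C. Parent compound measured by solid-phase extraction and reversed-phase HPLC-UV. Plasma clearance taken from iv dosing; oral bioavailability F calculated from both routes.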

Data set [5] is described as follows: Compound was evaluated in vivo for plasma clearance in dog after intravenous dose at 2 mg/Kg. It counts as ADME, organism-based, Canis lupus familiaris. The conditions noted are these: read-out: Clp. The method in brief: as §2
The species entered for data set [6] is Canis familiaris. Kind of data set: In vitro metabolic turnover (% parent lost) after exposure to dog hepatic microsomes (hepatic first pass metabolism). It counts as functional. The conditions noted are these: Canis lupus familiaris, Liver. The method in brief:
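Dog liver microsomes with an NADPH-regenerating system, shaken at 37 °C. Centrifuged, then parent compound quantified by reverse-phase HPLC with UV detection at 215 nm. Turnover (% parent lost) taken from the peak-area difference versus a control incubation lacking NADPH regeneration.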

Data set [7] concerns the target Substance-P receptor (Homo sapiens, UniProt P25103). Briefly: Binding affinity to Tachykinin receptor 1 stably expressed in chinese hamster ovary (CHO) cells. It is filed as cell-based. The method in brief:
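Membranes from CHO cells stably expressing human NK1 receptor, grown in DMEM/F12 with 10% FCS and 4 mM glutamine. Incubated 40 min at 22 °C with 0.7–1.0 nM [3H]substance P (final) in HEPES 50 mM/3 mM MnCl2, pH 7.4, 3 µg protein.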

For data set [8], the system named is Mustela putorius furo. Briefly: Compound was evaluated in vivo for its antiemetic activity in ferret, which was administered subcutaneously 90 minutes before (90 ptt) induction of emesis. It counts as functional. The method in brief:
as §1

Data set [9] is described as follows: Partition coefficient (logD). It is filed as physicochemical. The conditions noted are these: octanol/water.
The test system of data set [10] is Substance-P receptor (Meriones unguiculatus). Briefly: Compound was evaluated for its ex vivo binding affinity towards substance P receptor measured 15 minutes post administration to gerbil. The conditions noted are these: Gerbillinae.

Sequence of Substance-P receptor (P25103 whole entry): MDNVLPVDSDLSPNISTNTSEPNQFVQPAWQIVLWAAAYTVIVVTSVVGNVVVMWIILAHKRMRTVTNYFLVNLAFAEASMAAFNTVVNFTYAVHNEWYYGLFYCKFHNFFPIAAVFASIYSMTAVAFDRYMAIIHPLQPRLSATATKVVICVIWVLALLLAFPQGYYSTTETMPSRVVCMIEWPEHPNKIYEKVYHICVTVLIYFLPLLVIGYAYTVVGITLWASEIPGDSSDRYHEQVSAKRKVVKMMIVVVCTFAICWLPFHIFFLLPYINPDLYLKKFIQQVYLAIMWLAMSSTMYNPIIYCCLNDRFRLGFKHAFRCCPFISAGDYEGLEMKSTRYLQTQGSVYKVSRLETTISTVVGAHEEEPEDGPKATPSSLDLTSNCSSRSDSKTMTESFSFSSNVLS

As a reminder, the logD is lipophilicity at a set pH, counting ionised and neutral species. In general, bioavailability refers to the share of a dose that reaches the circulation, judged against a reference dose that is usually intravenous. High values mean much systemic uptake, low ones little systemic uptake. Take `COc1ccccc1CN[C@H]1CCCN[C@H]1c1ccccc1` [CP-99994]: in data set [1], the logD came out at 1.4. Further, the ID90 in data set [2] and in [3] was 1 mg/kg in each case. In [4], this compound returned a bioavailability of less than 10%. In data set [5], the clearance was found to be 5.64 L/h/kg. In [6], the Metabolic turnover is 100%.
The term Ki denotes a measure of affinity in units of concentration, obtained from inhibition or displacement. The low end stands for a stronger hold on the target, the high end for a looser hold on the target. The compound `COc1ccc(-c2ccsc2)cc1CN[C@H]1CCCN[C@H]1c1ccccc1` had a logD in [1] of 3.1. The same compound had a Ki in data set [7] of 0.0316 nM. The compound further displayed an ID90 in data set [2] greater than 3 mg/kg. For the same compound, the Metabolic turnover in [6] amounted to 92%.
With `COc1ccc(-c2c(C)noc2C)cc1CN[C@H]1CCCN[C@H]1c1ccccc1`, in data set [1], the logD stood at 2.3. In addition, the ID90 in data set [8] is 1 mg/kg. Also, affinity in data set [7] was put at a Ki of 0.0501 nM. For the same compound, the Metabolic turnover in data set [6] was determined as 92%.
`COc1ccc(-n2cnnn2)cc1CN[C@H]1CCCN[C@H]1c1ccccc1`: the ID90 in data set [8] and in data set [2] was 0.1 mg/kg throughout. In data set [7], this compound gave an inhibition constant Ki of 0.0501 nM. Besides, the pH-dependent lipophilicity (logD) in data set [9] came out at 0.8. This compound yielded a bioavailability in [4] of 76%. Moreover, the clearance in data set [5] was 1.44 L/h/kg. In addition, the Metabolic turnover in data set [6] stood at 51%.
On to `COc1ccc(-c2ccncc2)cc1CN[C@H]1CCCN[C@H]1c1ccccc1`, for which the logD in data set [1] is 2.2. In [7], the affinity corresponds to a Ki of 0.0631 nM. Moreover, the ID90 in data set [2] worked out at 0.3 mg/kg. The Metabolic turnover in [6] was found to be 98%.
In turn, `COc1ccc(-c2cncnc2)cc1CN[C@H]1CCCN[C@H]1c1ccccc1` displayed a log distribution coefficient (logD) in data set [1] of 1.4. Besides, the ID90 in data set [8] is greater than 3 mg/kg; in [2], 3 mg/kg. Further, affinity in [7] was put at a Ki of 0.158 nM. For the same compound, the Metabolic turnover in data set [6] is 36%.
Consider `COc1ccc(-c2c(C)nn(C)c2C)cc1CN[C@H]1CCCN[C@H]1c1ccccc1`, for which the logD in [1] was determined as 2.3. Besides, the Ki in data set [7] was 0.794 nM. For the same compound, the Metabolic turnover in [6] came out at 82%.
Turning to `COc1ccc(-c2nnn(C)n2)cc1CN[C@H]1CCCN[C@H]1c1ccccc1`, the logD in [1] was 1.4. In data set [8], this compound came in with an ID90 greater than 3 mg/kg. Moreover, the Ki in [7] was 2.51 nM. In addition, the Metabolic turnover in [6] was 63%.
For `COc1ccc(-c2ccco2)cc1CN[C@H]1CCCN[C@H]1c1ccccc1`, in that order: 3, greater than 3 mg/kg, 0.501 nM and 100%.
The compound `COc1ccc(SC)cc1CN[C@H]1CCCN[C@H]1c1ccccc1` yielded a logD in data set [1] of 2. In data set [7], the affinity corresponds to a Ki of 0.0794 nM. The same compound showed an ID90 in data set [2] of 1 mg/kg. For the same compound, the Metabolic turnover in data set [6] was determined as 94%.
`COc1ccc(-c2nccn2C)cc1CN[C@H]1CCCN[C@H]1c1ccccc1` came in with a logD in data set [1] of 1.2. In data set [8], this compound yielded an ID90 greater than 3 mg/kg. This compound also gave a Ki in data set [7] of 2 nM. The Metabolic turnover in data set [6] was 90%.
As usually defined, the ED50 is the dose that gives a 50% effect, or the effect in half of the subjects. The low end stands for an effect at a small dose, the high end for a need for a large dose. In turn, `COc1ccc(S(C)(=O)=O)cc1CN[C@H]1CCCN[C@H]1c1ccccc1` came in with a logD in data set [1] of 0.2. Also, the ID90 in data set [8] and in [2] was greater than 10 mg/kg in each case. Besides, in data set [7], the Ki was 0.501 nM. The bioavailability in data set [4] was determined as 42%. Besides, the ED50 in data set [10] is greater than 0.3 mg/kg. Also, the clearance in [5] was 1.38 L/h/kg. Moreover, the Metabolic turnover in data set [6] is 25%.
The compound `COc1ccc(-c2nccs2)cc1CN[C@H]1CCCN[C@H]1c1ccccc1` displayed a logD in data set [1] of 2.3. The compound further gave a Ki in data set [7] of 0.794 nM. For the same compound, the ID90 in data set [2] is greater than 3 mg/kg. Further, the Metabolic turnover in [6] was 61%.
`COc1ccc(Br)cc1CN[C@H]1CCCN[C@H]1c1ccccc1`: in data set [1], the logD is 2.5. In addition, the Ki in data set [7] was 0.0501 nM. In addition, the Metabolic turnover in data set [6] was 60%.
Turning to `COc1ccc(-c2ccoc2)cc1CN[C@H]1CCCN[C@H]1c1ccccc1`, the logD in data set [1] came out at 2.5. The ID90 in data set [8] and in [2] was 0.3 mg/kg each time. For the same compound, affinity in data set [7] was put at a Ki of 0.0631 nM. The bioavailability in data set [4] was less than 10%. Also, the clearance in data set [5] was 2.7 L/h/kg. In addition, the Metabolic turnover in data set [6] stood at 85%.
Consider `COc1ccc(-n2ncnn2)cc1CN[C@H]1CCCN[C@H]1c1ccccc1`, for which the ID90 in [8] is greater than 1 mg/kg. The compound also showed a Ki in [7] of 0.126 nM. The same compound showed a logD in [9] of 0.8. Further, the Metabolic turnover in [6] was found to be 65%.
`COc1ccc(-c2nnnn2C)cc1CN[C@H]1CCCN[C@H]1c1ccccc1`: in [1], the logD turned out to be 0.5. Further, the ID90 in data set [8] is greater than 3 mg/kg. Also, the inhibition constant Ki in data set [7] was 0.2 nM. Moreover, the Metabolic turnover in [6] amounted to 27%.
In data set [1], `COc1ccc(F)cc1CN[C@H]1CCCN[C@H]1c1ccccc1` yielded a logD of 1.8. This compound showed a Ki in data set [7] of 0.158 nM. Moreover, the ID90 in data set [2] came out at 3 mg/kg.
`COc1ccc(-n2cncn2)cc1CN[C@H]1CCCN[C@H]1c1ccccc1` yielded a logD in data set [1] of 1.2. Further, the figures for the ID90 in [8] and in [2] were greater than 3 mg/kg and 3 mg/kg, respectively. In data set [7], this compound had a Ki of 0.158 nM. The Metabolic turnover in data set [6] amounted to 55%.
